The text below walks through data of ChEMBL document CHEMBL4699573, “Design, Synthesis, and Pharmacological Evaluation of Analogues Derived from the PLEV Tetrapeptide as Protein-Protein Interaction Modulators of Voltage-Gated Sodium Channel 1.6” (J Med Chem, 2020).

Series [1] has as its target T1, Fibroblast growth factor 14 (Homo sapiens) (UniProt Q92915).
T1 sequence (whole entry): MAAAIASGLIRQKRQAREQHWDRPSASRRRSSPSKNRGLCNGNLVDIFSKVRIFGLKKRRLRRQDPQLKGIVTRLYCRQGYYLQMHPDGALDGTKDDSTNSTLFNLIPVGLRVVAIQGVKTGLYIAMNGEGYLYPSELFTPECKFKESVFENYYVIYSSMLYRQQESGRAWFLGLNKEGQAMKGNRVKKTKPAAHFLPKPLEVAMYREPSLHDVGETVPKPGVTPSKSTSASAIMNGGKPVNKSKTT
Briefly: Binding affinity to human recombinant FGF14 expressed in Escherichia coli BL21 assessed as assessed as induction of protein denaturation by measuring change in melting temperature at 50 uM by fluorescent dye based thermal shift assay. The conditions noted are these: filed as modulator.

The target in series [2] is T2, Sodium channel protein type 8 subunit alpha (Homo sapiens, UniProt Q9UQD0). Nature of the series: Modulation of recombinant human Nav1.6 C-terminal tail (1763 to 1976 residues) expressed in HEK293 cells assessed as half activation voltage at 10 uM incubated for 30 mins by whole cell patch clamp electrophysiology assay (reference value: -25.4 +/- 1 mV). The class given is cell-based. The method, boiled down: (§1)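 Stable HEK-Nav1.6 cells without FGF14, incubated at least 30 min in extracellular solution (mM: 140 NaCl, 3 KCl, 1 MgCl2, 1 CaCl2, 10 HEPES, 10 glucose, pH 7.3) with compound (10 or 30 μM) or 0.1% DMSO. Whole-cell recording with Cs-methanesulfonate/EGTA/NaCl/HEPES pipette solution, 70–80% compensation. Steps −100 to +60 mV; tau measured at −10 mV. Student's t-test.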
T2 sequence (Q9UQD0 whole entry, looked up, the tested form may be a part): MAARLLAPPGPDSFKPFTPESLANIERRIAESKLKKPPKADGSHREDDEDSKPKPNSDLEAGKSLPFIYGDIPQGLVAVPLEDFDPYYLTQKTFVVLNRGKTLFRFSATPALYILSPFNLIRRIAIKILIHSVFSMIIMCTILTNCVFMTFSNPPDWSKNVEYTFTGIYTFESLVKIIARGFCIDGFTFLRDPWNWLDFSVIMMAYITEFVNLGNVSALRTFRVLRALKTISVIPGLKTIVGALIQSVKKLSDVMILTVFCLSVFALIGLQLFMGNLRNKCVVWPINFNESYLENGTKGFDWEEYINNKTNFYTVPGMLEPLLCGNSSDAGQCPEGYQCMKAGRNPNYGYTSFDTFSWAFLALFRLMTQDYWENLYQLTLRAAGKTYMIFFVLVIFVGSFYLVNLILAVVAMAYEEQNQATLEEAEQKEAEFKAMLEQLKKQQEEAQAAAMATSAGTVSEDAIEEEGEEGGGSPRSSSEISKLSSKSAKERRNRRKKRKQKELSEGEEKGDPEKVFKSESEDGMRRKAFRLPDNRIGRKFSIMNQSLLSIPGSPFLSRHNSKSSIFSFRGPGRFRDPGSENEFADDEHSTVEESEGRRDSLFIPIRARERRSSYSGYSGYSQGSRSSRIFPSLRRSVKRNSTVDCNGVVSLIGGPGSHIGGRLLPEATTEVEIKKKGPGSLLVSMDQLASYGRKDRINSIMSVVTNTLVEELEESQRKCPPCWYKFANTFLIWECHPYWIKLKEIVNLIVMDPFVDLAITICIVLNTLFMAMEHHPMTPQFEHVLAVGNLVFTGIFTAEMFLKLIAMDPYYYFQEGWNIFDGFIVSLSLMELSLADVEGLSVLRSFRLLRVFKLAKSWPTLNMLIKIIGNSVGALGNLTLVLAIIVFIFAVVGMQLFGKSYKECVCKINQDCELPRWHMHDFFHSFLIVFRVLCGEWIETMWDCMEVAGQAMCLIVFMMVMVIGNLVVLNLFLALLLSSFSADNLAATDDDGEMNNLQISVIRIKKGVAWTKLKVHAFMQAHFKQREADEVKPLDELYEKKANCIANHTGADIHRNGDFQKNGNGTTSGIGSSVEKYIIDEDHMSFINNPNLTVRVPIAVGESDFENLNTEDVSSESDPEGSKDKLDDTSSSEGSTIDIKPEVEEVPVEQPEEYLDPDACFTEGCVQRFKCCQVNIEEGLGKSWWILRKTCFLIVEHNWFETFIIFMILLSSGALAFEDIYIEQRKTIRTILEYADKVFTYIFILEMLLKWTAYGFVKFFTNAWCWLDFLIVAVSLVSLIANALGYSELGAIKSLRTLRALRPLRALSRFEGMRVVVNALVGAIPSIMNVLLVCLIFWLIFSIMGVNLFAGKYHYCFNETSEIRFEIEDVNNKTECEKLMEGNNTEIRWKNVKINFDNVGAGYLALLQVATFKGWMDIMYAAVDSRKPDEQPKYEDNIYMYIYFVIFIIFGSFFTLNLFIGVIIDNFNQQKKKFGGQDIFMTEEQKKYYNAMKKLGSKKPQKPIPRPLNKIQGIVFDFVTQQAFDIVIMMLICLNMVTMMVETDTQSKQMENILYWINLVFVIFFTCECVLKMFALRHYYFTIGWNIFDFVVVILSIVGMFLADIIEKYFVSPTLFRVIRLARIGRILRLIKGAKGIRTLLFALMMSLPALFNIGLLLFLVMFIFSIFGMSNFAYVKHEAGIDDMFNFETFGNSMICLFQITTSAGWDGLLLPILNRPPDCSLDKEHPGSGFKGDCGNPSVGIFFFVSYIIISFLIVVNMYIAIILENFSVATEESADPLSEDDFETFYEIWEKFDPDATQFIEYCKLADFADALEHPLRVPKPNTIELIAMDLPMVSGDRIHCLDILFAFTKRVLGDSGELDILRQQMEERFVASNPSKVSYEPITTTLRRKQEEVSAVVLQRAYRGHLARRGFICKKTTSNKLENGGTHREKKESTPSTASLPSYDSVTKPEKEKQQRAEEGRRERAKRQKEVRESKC

The target of series [3] is T3, Fibroblast growth factor 14/SCN8A (Homo sapiens) (UniProt Q9UQD0+Q92915). Briefly: Modulation of recombinant human Nav1.6 C-terminal tail (1763 to 1976 residues)-FGF14 (64 to 252 residues) protein-protein interaction expressed in HEK293 cells assessed as steady state half inactivation voltage at 10 uM incubated for 30 mins by whole cell patch clamp electrophysiology assay (reference value: -55.1 +/- 2 mV). The class given is cell-based. The method, boiled down:
(§2)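 HEK-Nav1.6 cells transiently transfected with FGF14 using Lipofectamine 2000, then exposed at least 30 min to 10 μM compound or 0.1% DMSO in the pH 7.3 HEPES extracellular solution. Whole-cell patch clamp with Cs-methanesulfonate internal solution, 70–80% capacitance and series-resistance compensation. Test steps from −100 to +60 mV. Student's t-test used.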
On the technique in general: The patch-clamp technique gives a direct electrical read-out from membranes.

Series [4] addresses T3, Fibroblast growth factor 14/SCN8A (Homo sapiens). Nature of the series: Modulation of human recombinant FGF14-Nav1.6 C-terminal domain expressed in Escherichia coli BL21 (DE3) protein-protein interaction assessed as association rate constant by SPR analysis (reference value: 2.18X10^4 +/- 1.6X10^2 /M/s). The conditions noted are these: filed as modulator. A digest of the protocol: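 FGF14 at 15.6–1500 nM, premixed with 10 μM compound or DMSO, flowed over CM5-bound Nav1.6 C-terminal tail (934 RU). Final 2.1% DMSO, 25 °C, 50 μL/min, 120 s association and 150 s dissociation. Blank-subtracted sensorgrams fitted to a Langmuir 1:1 model.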
(In general: SPR reads the build-up and loss of mass on a sensor chip optically.)

For series [5], the target named is T2, Sodium channel protein type 8 subunit alpha. Briefly: Modulation of recombinant human Nav1.6 C-terminal tail (1763 to 1976 residues) expressed in HEK293 cells assessed as long-term inactivation at depolarization cycle 3 at 10 uM incubated for 30 mins by whole cell patch clamp electrophysiology assay (reference value: 0.76 +/- 0.05). The conditions noted are these: filed as modulator. The class given is cell-based.

The test system of series [6] is HEK293. Nature of the series: Modulation of recombinant human FGF141b (1 to 252 residues)-recombinant human Nav1.6 C-terminal tail (1763 to 1976 residues) protein-protein interaction expressed in HEK293 cells assessed as relative luminescence value at 50 uM measured at 2 mins interval for 20 mins by split-luciferase complementation assay relative to control. The format is cell-based. The settings on record: filed as modulator, time min 2-20. The method, boiled down: (§3)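 Double-stable HEK293 line expressing CLuc-FGF14 and CD4-Nav1.6-C-tail-NLuc, kept on G418 and puromycin. Cells seeded for 24 h, then given compound for 1 h in serum-free, phenol red-free DMEM/F12 with a final 0.5% DMSO: 50 μM for screening, 0.25–100 μM over eight concentrations for dose-response; n = 4. D-luciferin added and read every 2 min for 20 min at 37 °C. Peak luminescence expressed as percent of per-plate DMSO mean (n = 32). IC50 from four-parameter nonlinear fit. At least 3 experiments.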

For series [7], the target named is T3, Fibroblast growth factor 14/SCN8A (Homo sapiens). Nature of the series: Modulation of recombinant human Nav1.6 C-terminal tail (1763 to 1976 residues)-FGF14 (64 to 252 residues) protein-protein interaction expressed in HEK293 cells assessed as peak current density at 10 uM incubated for 30 mins by whole cell patch clamp electrophysiology assay (reference value: -19.3 +/- 1.3). The class given is cell-based. A digest of the protocol:
as §2

For series [8] the target is unchanged. Briefly: Modulation of recombinant human Nav1.6 C-terminal tail (1763 to 1976 residues)-FGF14 (64 to 252 residues) protein-protein interaction expressed in HEK293 cells assessed as long-term inactivation at depolarization cycle 2 at 10 uM incubated for 30 mins by cell patch clamp electrophysiology assay (reference value: 1 +/- 0.02). The format is cell-based. The conditions noted are these: filed as modulator. The method, boiled down: as §2

Series [9] relates to HEK293. Nature of the series: Cytotoxicity against HEK293 cells assessed as reduction in cell viability measured after 18 hrs by celltiter-blue assay. The settings on record: human, hek293, 18 h.
Series [10] has as its system HEK293. Nature of the series: Modulation of recombinant human FGF141b (1 to 252 residues)-recombinant human Nav1.6 C-terminal tail (1763 to 1976 residues) protein-protein interaction expressed in HEK293 cells measured at 2 mins interval for 20 mins by split-luciferase complementation assay relative to control. The format is cell-based. The settings on record: filed as modulator, time min 2-20. The method, boiled down: as §3

Series [11] has as its target T2, Sodium channel protein type 8 subunit alpha. Nature of the series: Modulation of recombinant human Nav1.6 C-terminal tail (1763 to 1976 residues) expressed in HEK293 cells assessed as steady state half inactivation voltage at 10 uM incubated for 30 mins by whole cell patch clamp electrophysiology assay (reference value: -62 +/- 1.3 mV). The format is cell-based. The method, boiled down:
as §1

The subject of series [12] is HEK293. Briefly: Inhibition of full-length Photinus pyralis luciferase transfected in HEK293 cells at 25 uM incubated for 1 hrs by split-luciferase complementation assay. The format is cell-based. The method, boiled down: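 HEK293 cells transfected with full-length Photinus pyralis luciferase, then treated 1 h with 25 μM compound (n = 4) or 0.5% DMSO (n = 32). Luminescence read after D-luciferin addition, as in the LCA, normalized to per-plate DMSO controls. One-way ANOVA with Dunnett's test.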

Molecules are shown by their SMILES. Active and inactive are the calls of the source. The calls are words filed in the database; no cut-off is given here. Residues, ends and D or L forms follow the SMILES beside them. *: point of attachment. Adamantane1carbonyl = O=C(C12CC3CC(CC(C3)C1)C2)*; OtBu = CC(C)(C)O*

T3 sequence (Q9UQD0 whole entry, looked up, one chain of several, the tested form may be a part): as the sequence (Q9UQD0 whole entry, looked up, the tested form may be a part) above

A word on the ΔTm: it is the shift of the melting midpoint relative to a reference. For `COC(=O)[C@@H](NC(=O)[C@H](CCC(=O)OC(C)(C)C)NC(=O)[C@H](CC(C)C)NC(=O)[C@@H]1CCCN1C(=O)C12CC3CC(CC(C3)C1)C2)C(C)C` (Adamantane1carbonyl-PLE(OtBu)V-OMe), in series [1], the ΔTm was -2.27 °C. The Activity in series [2] was -16.9 mV; in series [3] it was -65.6 mV; in [5] it was 0.76; with HEK293 [6], 4.7%; in [7] it was -38.8 pA/pF; in series [8], 0.86. The values for the Activity result (in the series with HEK293 [9]; in series [11]) were “Non-Toxic” and -55.2 mV, respectively. Further, the K in series [4] is 5.88 10^6/M/s. Besides, the Efficacy in the series on HEK293 [10] came to 96.1%. Further, the inhibition result in the series on HEK293 [12] was “inactive”.
